Screens from PubChem BioAssay.
The list is not random: actives were taken first. Their share in the collection is about 6.8%.
AI-2 QS modul – modulates the Vibrio harveyi AI-2 quorum sensing system | Vibrio harveyi JMH597 AI-2 luminescence/OD600 ratio, 9 h; active compounds read low; strain lacks LuxN and CqsS sensors; 0 = neutral-control median | activity change, % at 7.5 µM | 0.4% of 300,000 active | AID 2094; in the data active means activity change below about -75%, passing the limit was not always enough;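 further: luminescence divided by OD600 gain over 9 h not by final OD600 alone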
core dimer inh – HCV core protein dimerization inhibition; 0.33% of 300,000 active; TR-FRET GST/Flag-core106 dimerization, 1536-well; inhibition, % at 5 µM;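 active means inhibition above the mean of all tested compounds plus 3 SD, set per screening campaign, cut at about 45% in these data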
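Test system: GST/Flag-tagged HCV core106 proteins; Medium: KF-containing HEPES buffer, pH 7.45, DTT, CHAPS, BSA; Times: compound-protein-antibody incubation 4 h at 22.5 °C; Detection: TR-FRET 671 and 617 nm emission; Benchmarks: wells lacking GST-core106 and wells with excess unlabelled core106.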
HSF-1 act – increases HSF-1 driven luciferase reporter signal. NIH3T3-HGL HSF-1 luciferase reporter, MG132, 8 h; 100% = twice DMSO control signal. activation, % at 9 µM. 1.7% of 300,000 active;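 active means mean replicate activation of at least 50% with a set share of replicates each reaching 50%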;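 further: 0% = median of the neutral control wells and 100% = twice that signal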
HSF1 inhib – HSF1 inhibition | NIH3T3-HGL HSE-luciferase, MG132-induced, luminescence 8 h; active compounds read low | activity change, negative = inhibition, % at 7.5 µM (by protocol) | 0.77% of 300,000 active | AID 2098;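 active means more than half of replicate wells show activity change below -50%, luminescence cut by over half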;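 further: luciferase reports HSF-1 transcriptional activity via heat shock element; 0% = median of DMSO wells and -100% = zero luminescence signal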
PHOSPHO1 inh – inhibitors of human PHOSPHO1 phosphatase; AID 1565; recombinant PHOSPHO1, absorbance phosphatase assay; inhibition, % at 13.3 µM; 1.1% of 290,000 active; in the data active means inhibition above about 60%
Target sequence (Q8TCT1 whole entry, looked up): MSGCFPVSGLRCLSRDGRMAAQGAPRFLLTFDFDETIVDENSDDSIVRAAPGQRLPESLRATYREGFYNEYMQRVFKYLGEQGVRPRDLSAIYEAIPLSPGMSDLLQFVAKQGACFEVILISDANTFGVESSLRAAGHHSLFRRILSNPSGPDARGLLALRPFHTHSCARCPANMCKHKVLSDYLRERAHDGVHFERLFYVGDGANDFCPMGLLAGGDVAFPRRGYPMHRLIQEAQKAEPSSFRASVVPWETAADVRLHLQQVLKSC
ALR H2O2 inh – inhibitors of human sulfhydryl oxidase ALR | P55789 | purified ALR, DTT oxidation, H2O2 HRP-luminol luminescence | inhibition, % (no concentration beside the values) | 3.8% of 290,000 active;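 active means mean replicate inhibition above about 79%, with every replicate also reaching it, limit read from the data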
Target sequence (P55789 whole entry, looked up): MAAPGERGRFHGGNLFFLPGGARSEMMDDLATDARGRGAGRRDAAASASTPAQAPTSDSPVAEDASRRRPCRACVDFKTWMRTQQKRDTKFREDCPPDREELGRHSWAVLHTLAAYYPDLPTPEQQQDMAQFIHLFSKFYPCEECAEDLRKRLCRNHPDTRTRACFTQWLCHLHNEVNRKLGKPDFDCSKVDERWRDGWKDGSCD
The depositor's hits bear a star; x = no result given.

SMILES	AI-2 QS modul	core dimer inh	HSF-1 act	HSF1 inhib	PHOSPHO1 inh	ALR H2O2 inh
N#Cc1ccccc1Oc1ccccc1C=O	32	4	-5	-7	34	2
CCOc1ccc(NC(=O)CN(C)C(=O)c2ccccc2Cc2ccccc2)cc1OCC	x	x	x	x	x	-11
Cc1c(NC(=O)CN2C(=O)NC(C)(c3ccc(Cl)cc3)C2=O)c(=O)n(-c2ccccc2)n1C (configuration not stated)	20	3	-21	-1	x	1
O=C1CC(/C=C/c2ccc(Cl)cc2)=Nc2ccccc2N1	21	7	70*	63	16	x
Cc1ccc(NC(=O)NC(=O)CN2CCN(c3ccc(O)cc3)CC2)c(C)c1	x	6	-73	-66*	20	99*
CC(C)N(Cc1ccccc1)C(=O)CCS(=O)(=O)c1ccc2c(c1)oc(=O)n2C	28	-6	6	7	3	1
CCC(CC)C1C(C#N)=C(N)Oc2cc(C)oc(=O)c21 (configuration not stated)	-7	-1	8	8	4	19
CCN1C(=O)[C@@H]2[C@@H](c3ccc(SC4CCCCC4)cc3)N3CCC[C@@]3(C(=O)OC)[C@@H]2C1=O	7	17	19	-3	x	-4
O=C(CSc1nc2ccccc2s1)Nc1ncccn1	24	-4	9	11	21	98*
COc1ccc(S(=O)(=O)N=Nc2c(O)[nH]c3ccccc23)cc1	4	-6	45	-1	3	-3
Cc1ccc(NC(=O)CN2C(=O)C3C4C=CC(C4)C3C2=O)cc1S(=O)(=O)N(C)C (configuration not stated)	-21	-8	19	-2	-1	1
COc1ccc(NC2CCCN(C(=O)c3ccc(C(C)=O)s3)C2)cc1 (configuration not stated)	x	-17	-14	-4	15	92*
Cc1cc(C)c2c(N)c(C(=O)Nc3nccs3)sc2n1	18	-7	33	11	25	33
C=CCn1c(SCC(=O)NCC(c2ccccc2)N(C)C)nnc1C1CCCCC1 (configuration not stated)	x	x	x	x	x	14
COc1cccc(CN(C(=O)c2ccccc2Br)C2CCS(=O)(=O)C2)c1 (configuration not stated)	-3	-10	14	-5	38	-1
CC(=O)N[C@@H](Cc1c[nH]c2ccccc12)C(=O)NCCc1ccc(S(N)(=O)=O)cc1	-1	-9	-19	-6	-9	9
CC(Oc1ccc2c(c1)c1ccnc3c4ccccc4c(=O)n2c13)C(=O)NCCN1CCOCC1 (configuration not stated)	26	5	-5	-10	29	-9
CCc1sc(C(=O)NNC(=O)c2cncc(Br)c2)cc1C	x	x	x	x	x	-2
O=C(CSc1nnc(COc2ccc3c(c2)CCCC3)o1)Nc1ccc(F)cc1	45	0	-67	-58*	-5	-8
N#Cc1cc([N+](=O)[O-])ccc1Oc1cccc(/C=N/NC(=O)c2cccc(Cl)c2)c1	36	50*	-2	11	10	-2
Oc1ccc(N=Cc2ccc(O)c(O)c2)cc1	33	-17	49	42	2	99*
O=C(O)c1ccccc1S(=O)(=O)CC(=O)N1CCCCC1	17	6	5	2	36	-6
COc1ccc(OC)c(S(=O)(=O)NCCc2csc(-c3cccnc3)n2)c1	20	-9	x	x	27	-8
COc1cccc(N2CCN(Cc3cccnc3)CC2)c1	39	-3	2	-2	1	91*
O=C(CSc1ncccn1)N/N=C/c1ccccc1[N+](=O)[O-]	20	-2	-2	-8	-13	-6
SMILES	AI-2 QS modul	core dimer inh	HSF-1 act	HSF1 inhib	PHOSPHO1 inh	ALR H2O2 inh
CCOC(=O)C1(Cc2ccccc2C)CCCN(Cc2ccc(NC(C)=O)cc2)C1 (configuration not stated)	19	3	3	-6	11	-2
CCOC(=O)C(=O)Nc1nc(-c2ccccc2)c(-c2ccccc2)o1	0	3	0	0	-2	88*
Cc1c(NS(=O)(=O)c2ccc(Cl)c(C(=O)OCC(=O)NCc3ccco3)c2)c(=O)n(-c2ccccc2)n1C	18	-2	1	2	47	x
COc1ccc(CNS(=O)(=O)c2cccc(S(=O)(=O)N3CCOCC3)c2)cc1	40	1	1	2	6	-9
O=C(NNC(=S)Nc1ccc(Br)cc1)c1ccccc1Br	-2	x	16	2	-98	99*
CN=C1S/C(=C\c2ccc(O)c(Br)c2)C(=O)N1C	8	-30	6	-3	37	96*
Cc1ccccc1NNC(=O)C(=O)NNc1ccccc1C	16	-6	19	-1	68*	98*
CCN(CC)c1ccc(NC(=O)c2ccco2)c(C)c1	22	-15	7	-2	-3	99*
Cc1cccc(C(=O)Oc2ccc(/C=N/NC(=O)c3ccccc3O)cc2)c1	46	10	55*	53	-4	-2
CC(C)c1cc(C(=O)N2CCCC(Nc3ccc(F)cc3)C2)n[nH]1 (configuration not stated)	22	-6	-12	-3	33	99*
O=C(O)COc1ccc(Nc2ccccc2)cc1	34	6	-14	-8	-110	99*
CCC(c1nnc(SCC(=O)Nc2c(F)cccc2F)n1Cc1ccccc1)N(C)C (configuration not stated)	16	7	16	-1	30	-8
CC(NC(=O)CSc1ccccc1)c1ccccc1 (configuration not stated)	11	x	-20	-7	25	-9
CCOc1ccc(OCc2cccc(C(=O)O)c2)cc1	40	0	-94	-93*	-18	-4
COc1ccc(C(=O)CCc2nc3ccccc3s2)cc1	-70	10	10	0	-17	-7
CCN(CC)c1ccc(C(=O)OCC(=O)Nc2sccc2C#N)cc1	2	11	58*	13	4	0
Clc1ccc2nc(N3CCCCC3)[nH]c2c1	21	-6	29	19	14	98*
COC(=O)c1nn(-c2cccc(C(F)(F)F)c2)c(=O)cc1Sc1ccccn1	13	0	-65	-52*	-6	-10
O=C(O)c1ccc(N/N=C/C2=Cc3ccccc3OC2)cc1	-91*	-18	36	15	-12	98*
COc1ccc(Cl)cc1NC(=O)CN(C)C(=O)CN1C(=O)NC2(CCCC2)C1=O	6	-1	13	6	x	-9
CN(C)c1ccc(NS(=O)(=O)c2cccc(Cl)c2)cc1	1	-2	-34	-27	-32	99*
O=C(COC(=O)c1ccc(S(=O)(=O)NCc2ccco2)cc1)Nc1ccccc1OC(F)F	32	10	103*	49	25	2
COC(=O)[C@H](Cc1ccccc1)NC(=O)N1CCN(c2ccccc2)CC1	12	3	6	3	36	85*
CC(CCc1ccccc1)NC(=O)CN1CCSc2ccccc21 (configuration not stated)	46	1	3	2	-4	99*
Cc1cc(NN)nc2ccc(Cl)cc12	-9	-1	11	-11	-12	-10
Cc1cc(C(=O)COC(=O)c2ccco2)c(C)n1Cc1ccco1	50	4	-78	-75*	-18	2
